Experimental data from ChEMBL document CHEMBL1144895, “Synthesis and anticonvulsant activity of novel bicyclic acidic amino acids” (J Med Chem, 2003).
pEC50, pIC50, pKi: −log10 of the molar value.

Experiments:
Mus musculus [1] = experiment: In vivo anticonvulsant activity determined as icv dose that blocked clonic seizures induced in DBA/2 mice by audiogenic stimuli; type: functional; conditions: central
Method in brief: (§1)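 Male DBA/2 mice (6–12 g, 22–26 days old) received icv drug or vehicle (10 μL, 1 mm anterior to bregma, 1 mm lateral, 3 mm depth) under light ether anaesthesia. Drug was dissolved in DMSO, pH 7.3–7.7 with phosphate buffer. 45 min later, 110 dB bell for 60 s; wild running, clonus, tonic extension scored.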

Mus musculus [2] = experiment: In vivo anticonvulsant activity determined as icv dose that blocked NMDA-induced clonic seizures induced in DBA/2 mice; type: functional; conditions: central
Method in brief: (§2)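 DBA/2 mice, n = 10 per group, were dosed with drug in DMSO buffered to pH 7.3–7.7, then given icv NMDA: 18.7 nmol/mouse for tonic extension or 1.9 nmol/mouse for clonic seizures. ED50 by Litchfield–Wilcoxon, 95% confidence limits.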

Mus musculus [3] = experiment: In vivo anticonvulsant activity determined as icv dose that blocked clonic seizures induced by audiogenic stimuli in DBA/2 mice after pretreatment with D-serine; type: functional; conditions: central
Mus musculus [4] = experiment: In vivo anticonvulsant activity determined as icv dose that blocked 3,5-DHPG induced tonic seizures induced in DBA/2 mice after; type: functional; conditions: central
Mus musculus [5] = experiment: In vivo anticonvulsant activity determined as icv dose that blocked tonic seizures induced by audiogenic stimuli in DBA/2 mice after pretreatment with D-serine; type: functional; conditions: central
Mus musculus [6] = experiment: In vivo anticonvulsant activity determined as icv dose that blocked 3,5-DHPG induced clonic seizures induced in DBA/2 mice; type: functional; conditions: central
Mus musculus [7] = experiment: In vivo anticonvulsant activity determined as icv dose that blocked tonic seizures induced in DBA/2 mice by audiogenic stimuli; type: functional; conditions: central; method in brief: as §1
Mus musculus [8] = experiment: In vivo anticonvulsant activity determined as icv dose that blocked NMDA-induced tonic seizures induced in DBA/2 mice after ip administration; type: functional; method in brief: as §2
Glutamate NMDA receptor = experiment: In vitro binding affinity for rat cortical membrane N-methyl-D-aspartate glutamate receptor determined using [3H]CPP as radioligand
[9] = biological target: Metabotropic glutamate receptor 2 (Rattus norvegicus, UniProt P31421); experiment: Activity tested at cloned rat mGluR2 receptor expressed in Chinese Hamster Ovary (CHO) cells; type: functional, cell-based
Chain of Metabotropic glutamate receptor 2 (P31421 whole entry): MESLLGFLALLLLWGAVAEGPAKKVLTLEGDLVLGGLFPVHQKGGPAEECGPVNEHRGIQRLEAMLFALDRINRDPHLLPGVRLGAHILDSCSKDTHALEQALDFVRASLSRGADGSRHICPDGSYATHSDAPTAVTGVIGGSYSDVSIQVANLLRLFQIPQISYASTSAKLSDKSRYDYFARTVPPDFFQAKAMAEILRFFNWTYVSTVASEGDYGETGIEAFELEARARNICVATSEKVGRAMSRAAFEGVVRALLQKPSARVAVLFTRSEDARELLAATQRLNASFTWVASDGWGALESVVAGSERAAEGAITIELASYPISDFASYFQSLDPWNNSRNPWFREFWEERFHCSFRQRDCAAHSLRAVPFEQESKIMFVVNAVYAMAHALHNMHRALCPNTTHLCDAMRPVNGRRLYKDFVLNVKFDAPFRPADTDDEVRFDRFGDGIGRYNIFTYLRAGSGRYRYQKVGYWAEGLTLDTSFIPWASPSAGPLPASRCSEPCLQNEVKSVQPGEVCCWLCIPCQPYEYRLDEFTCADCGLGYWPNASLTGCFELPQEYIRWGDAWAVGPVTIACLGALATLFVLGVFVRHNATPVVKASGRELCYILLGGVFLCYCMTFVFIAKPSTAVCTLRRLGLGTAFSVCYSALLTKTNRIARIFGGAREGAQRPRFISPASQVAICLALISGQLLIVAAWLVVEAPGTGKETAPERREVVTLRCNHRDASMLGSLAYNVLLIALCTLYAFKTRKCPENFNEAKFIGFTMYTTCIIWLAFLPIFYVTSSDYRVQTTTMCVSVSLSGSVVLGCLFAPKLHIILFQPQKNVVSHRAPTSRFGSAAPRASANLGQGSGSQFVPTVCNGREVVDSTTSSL
Method in brief: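 Rat mGluR2 stably expressed in CHO cells, with cells maintained and tested as described in an earlier report. Agonism was assessed directly. Antagonism was assessed against a response to 30 μM Glu, with test compound at 1 mM.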

[10] = biological target: T1, Metabotropic glutamate receptor 4 (Rattus norvegicus, UniProt P31423); experiment: Inhibitory constant against cloned rat Metabotropic glutamate receptor 4 expressed in Chinese Hamster Ovary (CHO) cells; type: cell-based
T1 sequence (P31423 whole entry): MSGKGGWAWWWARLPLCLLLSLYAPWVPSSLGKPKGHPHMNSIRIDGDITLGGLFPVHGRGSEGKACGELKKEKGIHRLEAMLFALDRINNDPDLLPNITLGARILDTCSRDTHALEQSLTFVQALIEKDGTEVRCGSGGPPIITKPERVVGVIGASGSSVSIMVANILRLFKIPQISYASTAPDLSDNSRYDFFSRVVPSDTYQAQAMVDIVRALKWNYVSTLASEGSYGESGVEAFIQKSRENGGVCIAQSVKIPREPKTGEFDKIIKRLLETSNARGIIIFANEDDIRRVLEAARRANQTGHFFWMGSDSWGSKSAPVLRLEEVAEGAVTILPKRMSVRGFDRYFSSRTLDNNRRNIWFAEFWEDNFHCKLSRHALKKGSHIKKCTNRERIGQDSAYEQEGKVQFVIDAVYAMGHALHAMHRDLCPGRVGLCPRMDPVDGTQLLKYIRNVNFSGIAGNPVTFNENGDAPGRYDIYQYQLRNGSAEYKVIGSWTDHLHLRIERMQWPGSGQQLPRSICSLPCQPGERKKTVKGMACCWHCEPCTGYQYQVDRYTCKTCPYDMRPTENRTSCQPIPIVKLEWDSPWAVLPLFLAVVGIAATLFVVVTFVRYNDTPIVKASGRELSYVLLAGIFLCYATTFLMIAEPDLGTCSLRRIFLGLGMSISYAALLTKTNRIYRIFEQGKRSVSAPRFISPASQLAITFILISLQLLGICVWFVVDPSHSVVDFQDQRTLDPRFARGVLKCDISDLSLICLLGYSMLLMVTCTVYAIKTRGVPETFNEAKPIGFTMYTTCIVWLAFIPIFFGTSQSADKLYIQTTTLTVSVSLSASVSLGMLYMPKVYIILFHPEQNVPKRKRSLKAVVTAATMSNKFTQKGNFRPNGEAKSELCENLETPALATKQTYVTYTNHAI
Method in brief: (§3)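 Cloned rat mGluR1α, mGluR2, mGluR4a or mGluR5a stably expressed in CHO cell lines; cells maintained and tested by a previously described procedure.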

Mus musculus [11] = experiment: In vivo anticonvulsant activity determined as ip dose that blocked NMDA-induced tonic seizures induced in DBA/2 mice; type: functional
Rattus norvegicus [12] = species: Rattus norvegicus; experiment: Agonist activity tested in rat cortical slice model; type: functional
Method in brief: (§4)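 Rat cortical slice model; compounds tested up to 1000 μM both as agonists and as antagonists. Antagonism measured against responses to NMDA (10 μM), AMPA (5 μM) or KA (5 μM), agonist applied for a further 90 s.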

[13] = biological target: T2, Glutamate receptor ionotropic, AMPA (Rattus norvegicus, UniProt P19490+P19491+P19492+P19493); experiment: Binding affinity of compound was determined against Ionotropic glutamate receptor AMPA receptor, using radioligand [3H]- AMPA; type: protein-complex assay
Rattus norvegicus [14] = species: Rattus norvegicus; experiment: Antagonist activity tested in rat cortical slice model; type: functional; method in brief: as §4
Mus musculus [15] = experiment: In vivo anticonvulsant activity determined as ip dose that blocked 3,5-DHPG induced tonic seizures induced in DBA/2 mice; type: functional
Method in brief: (§5)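 DBA/2 mice (n = 10 per group) given agent ip at 10–100 μmol/kg 15 min before icv DHPG (1.5 μmol); seizure-related activity observed for 90 min.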

Mus musculus [16] = experiment: In vivo anticonvulsant activity determined as ip dose that blocked tonic seizures induced in DBA/2 mice by audiogenic stimuli; type: functional
Method in brief: (§6)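 Male DBA/2 mice (6–12 g, 22–26 days old) given drug or vehicle ip (DMSO, pH 7.3–7.7 with phosphate buffer). After 45 min, a 110 dB sound for 60 s or until clonus; seizures scored (wild running, clonic, tonic, respiratory arrest).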

Mus musculus [17] = experiment: In vivo anticonvulsant activity determined as ip dose that blocked tonic seizures induced by audiogenic stimuli in DBA/2 mice after pretreatment with D-serine; type: functional
Method in brief: (§7)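 DBA/2 mice pretreated with D-serine (300 nmol/mouse, icv) 30 min […], then tested for audiogenic seizures (110 dB sound, clonic/tonic phases scored).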

[18] = biological target: T3, Metabotropic glutamate receptor 5 (Rattus norvegicus, UniProt P31424); experiment: Inhibitory constant against cloned rat Metabotropic glutamate receptor 5 expressed in Chinese Hamster Ovary (CHO) cells; type: cell-based; method in brief: as §3
T3 sequence (P31424 whole entry): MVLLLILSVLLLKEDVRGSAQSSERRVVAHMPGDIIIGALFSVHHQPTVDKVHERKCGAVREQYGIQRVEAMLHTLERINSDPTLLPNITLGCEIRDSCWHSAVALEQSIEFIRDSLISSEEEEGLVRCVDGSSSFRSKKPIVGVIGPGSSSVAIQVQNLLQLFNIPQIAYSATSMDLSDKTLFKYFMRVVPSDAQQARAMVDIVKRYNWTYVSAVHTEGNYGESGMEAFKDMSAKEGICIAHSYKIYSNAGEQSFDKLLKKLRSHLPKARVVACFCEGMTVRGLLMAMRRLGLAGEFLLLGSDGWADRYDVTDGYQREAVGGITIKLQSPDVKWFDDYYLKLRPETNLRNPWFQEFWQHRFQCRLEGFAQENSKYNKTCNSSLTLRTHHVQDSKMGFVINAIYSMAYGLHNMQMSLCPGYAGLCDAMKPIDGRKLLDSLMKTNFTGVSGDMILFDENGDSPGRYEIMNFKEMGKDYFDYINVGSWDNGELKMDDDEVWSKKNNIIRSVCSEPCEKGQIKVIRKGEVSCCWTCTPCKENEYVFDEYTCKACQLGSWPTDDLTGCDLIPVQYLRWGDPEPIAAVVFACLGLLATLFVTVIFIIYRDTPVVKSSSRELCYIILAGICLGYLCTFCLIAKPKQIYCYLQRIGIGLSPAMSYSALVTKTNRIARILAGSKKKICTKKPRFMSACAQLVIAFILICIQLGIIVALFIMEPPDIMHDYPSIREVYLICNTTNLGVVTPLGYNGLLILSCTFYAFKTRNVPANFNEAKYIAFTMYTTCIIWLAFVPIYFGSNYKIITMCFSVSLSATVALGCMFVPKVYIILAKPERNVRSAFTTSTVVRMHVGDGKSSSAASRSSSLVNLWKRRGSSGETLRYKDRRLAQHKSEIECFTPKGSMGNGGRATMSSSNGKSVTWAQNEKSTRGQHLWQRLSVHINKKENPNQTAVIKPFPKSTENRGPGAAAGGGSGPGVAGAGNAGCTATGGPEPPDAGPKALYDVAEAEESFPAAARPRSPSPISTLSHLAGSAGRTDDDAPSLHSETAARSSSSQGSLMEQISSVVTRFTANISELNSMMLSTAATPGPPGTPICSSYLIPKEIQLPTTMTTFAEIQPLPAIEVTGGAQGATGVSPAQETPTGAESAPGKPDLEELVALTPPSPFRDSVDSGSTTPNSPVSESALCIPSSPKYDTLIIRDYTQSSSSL

Mus musculus [19] = experiment: In vivo anticonvulsant activity determined as ip dose that blocked clonic seizures induced by audiogenic stimuli in DBA/2 mice after pretreatment with D-serine; type: functional; method in brief: as §7
[20] = biological target: T1, Metabotropic glutamate receptor 4; experiment: Activity tested at cloned rat Metabotropic glutamate receptor 4 expressed in Chinese Hamster Ovary (CHO) cells; type: functional, cell-based; method in brief: as §3
[21] = biological target: Glutamate receptor ionotropic, kainate; experiment: In vitro binding affinity for rat cortical membrane KA receptor determined using [3H]KA as radioligand
[22] = biological target: Metabotropic glutamate receptor 1 (Rattus norvegicus, UniProt P23385); experiment: Inhibitory constant against cloned rat Metabotropic glutamate receptor 1 expressed in Chinese Hamster Ovary (CHO) cells; type: cell-based; method in brief: as §3
Chain of Metabotropic glutamate receptor 1 (P23385 whole entry): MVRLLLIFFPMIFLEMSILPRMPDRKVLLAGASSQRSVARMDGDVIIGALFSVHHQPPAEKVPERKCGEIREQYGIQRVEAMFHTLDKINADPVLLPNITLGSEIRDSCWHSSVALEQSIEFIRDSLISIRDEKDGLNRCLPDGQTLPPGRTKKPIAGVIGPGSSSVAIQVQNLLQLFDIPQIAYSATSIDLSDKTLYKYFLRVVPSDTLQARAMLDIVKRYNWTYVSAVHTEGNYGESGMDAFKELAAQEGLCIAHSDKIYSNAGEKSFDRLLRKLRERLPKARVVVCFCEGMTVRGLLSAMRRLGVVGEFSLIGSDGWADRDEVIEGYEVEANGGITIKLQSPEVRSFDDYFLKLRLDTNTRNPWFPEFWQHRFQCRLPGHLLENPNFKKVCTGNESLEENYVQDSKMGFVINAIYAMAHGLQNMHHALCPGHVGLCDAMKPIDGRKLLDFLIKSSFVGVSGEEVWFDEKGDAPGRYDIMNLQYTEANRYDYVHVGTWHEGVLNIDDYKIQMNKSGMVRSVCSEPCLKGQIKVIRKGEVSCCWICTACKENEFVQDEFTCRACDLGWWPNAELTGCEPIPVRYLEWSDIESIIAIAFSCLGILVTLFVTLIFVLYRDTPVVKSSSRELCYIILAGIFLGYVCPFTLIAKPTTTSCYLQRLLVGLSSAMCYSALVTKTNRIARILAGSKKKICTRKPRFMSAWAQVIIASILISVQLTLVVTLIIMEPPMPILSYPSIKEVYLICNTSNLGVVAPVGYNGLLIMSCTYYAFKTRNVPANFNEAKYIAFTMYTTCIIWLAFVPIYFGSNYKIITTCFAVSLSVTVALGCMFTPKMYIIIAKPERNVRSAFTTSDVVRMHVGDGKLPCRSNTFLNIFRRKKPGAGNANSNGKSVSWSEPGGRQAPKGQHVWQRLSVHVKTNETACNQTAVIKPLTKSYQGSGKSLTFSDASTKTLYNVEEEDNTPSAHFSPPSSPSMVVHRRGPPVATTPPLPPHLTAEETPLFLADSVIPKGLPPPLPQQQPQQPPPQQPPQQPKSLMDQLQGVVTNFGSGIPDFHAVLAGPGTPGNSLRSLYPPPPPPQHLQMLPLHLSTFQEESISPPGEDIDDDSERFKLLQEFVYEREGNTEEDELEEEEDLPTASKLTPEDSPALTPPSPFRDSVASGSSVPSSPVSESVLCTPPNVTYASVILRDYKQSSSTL

Mus musculus [23] = experiment: In vivo anticonvulsant activity determined as ip dose that blocked clonic seizures induced in DBA/2 mice by audiogenic stimuli; type: functional; method in brief: as §6
[24] = biological target: T3, Metabotropic glutamate receptor 5; experiment: Activity tested at cloned rat Metabotropic glutamate receptor 5 expressed in Chinese Hamster Ovary (CHO) cells; type: functional, cell-based
Method in brief: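 Rat mGluR5a splice variant expressed in a CHO cell line. Compounds were tested for agonist and antagonist action at this receptor.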

Mus musculus [25] = experiment: In vivo anticonvulsant activity determined as ip dose that blocked NMDA-induced tonic seizures induced in DBA/2 mice after ip administration; type: functional
Mus musculus [26] = experiment: In vivo anticonvulsant activity determined as ip dose that blocked 3,5-DHPG induced tonic seizures induced in DBA/2 mice after; type: functional; method in brief: as §5
[27] = biological target: Metabotropic glutamate receptor 2 (Rattus norvegicus) (UniProt P31421); experiment: Activity tested at cloned rat mGluR2 receptor expressed in Chinese Hamster Ovary (CHO) cells at 1 mM concentration; type: functional, cell-based
Chain of Metabotropic glutamate receptor 2 (Rattus norvegicus) (P31421 19-872 limits assumed): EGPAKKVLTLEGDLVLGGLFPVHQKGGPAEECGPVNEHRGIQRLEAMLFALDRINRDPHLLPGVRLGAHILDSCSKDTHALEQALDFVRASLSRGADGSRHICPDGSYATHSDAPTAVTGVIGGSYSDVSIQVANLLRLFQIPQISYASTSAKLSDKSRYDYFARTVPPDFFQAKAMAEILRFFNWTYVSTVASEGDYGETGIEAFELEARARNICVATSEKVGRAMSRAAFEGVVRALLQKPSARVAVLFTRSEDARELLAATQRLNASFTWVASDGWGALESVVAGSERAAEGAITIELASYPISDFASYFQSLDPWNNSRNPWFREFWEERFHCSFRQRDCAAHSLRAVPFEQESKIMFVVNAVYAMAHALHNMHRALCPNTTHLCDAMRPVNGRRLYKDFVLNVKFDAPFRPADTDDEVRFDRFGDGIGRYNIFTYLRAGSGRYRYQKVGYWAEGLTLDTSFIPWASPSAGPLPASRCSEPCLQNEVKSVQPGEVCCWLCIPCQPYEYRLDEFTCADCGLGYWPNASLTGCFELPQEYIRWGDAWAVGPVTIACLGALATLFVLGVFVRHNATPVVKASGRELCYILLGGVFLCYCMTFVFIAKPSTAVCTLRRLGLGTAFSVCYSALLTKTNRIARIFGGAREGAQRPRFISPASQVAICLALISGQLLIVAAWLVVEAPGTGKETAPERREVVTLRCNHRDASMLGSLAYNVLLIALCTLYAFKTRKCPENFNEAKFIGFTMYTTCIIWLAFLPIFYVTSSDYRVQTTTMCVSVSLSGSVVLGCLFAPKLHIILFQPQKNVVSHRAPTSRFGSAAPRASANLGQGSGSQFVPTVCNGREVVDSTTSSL
Method in brief: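 Cloned rat mGluR2 in CHO cells; test compound at 1 mM, also checked for inhibition of the response to 30 μM Glu.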

Rattus norvegicus [28] = species: Rattus norvegicus; experiment: Antagonist activity against responses induced by 10 uM NMDA tested in rat cortical slice model; type: functional
Method in brief: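 Rat cortical slices; antagonism of responses induced by 10 μM NMDA, agonist applied for a further 90 s; IC50 derived.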

[29] = biological target: T2, Glutamate receptor ionotropic, AMPA; experiment: In vitro binding affinity for rat cortical membrane Ionotropic glutamate receptor AMPA determined using [3H]AMPA as radioligand
Rattus norvegicus [30] = species: Rattus norvegicus; experiment: Percent inhibition of the response induced by 5 uM of AMPA at a concentration of 1 mM in rat; type: functional
Mus musculus [31] = experiment: In vivo anticonvulsant activity determined as ip dose that blocked NMDA-induced clonic seizures induced in DBA/2 mice; type: functional
Mus musculus [32] = experiment: In vivo anticonvulsant activity determined as ip dose that blocked 3,5-DHPG induced clonic seizures induced in DBA/2 mice; type: functional; method in brief: as §5
Mus musculus [33] = experiment: In vivo anticonvulsant activity determined as potency that blocked tonic seizures induced by audiogenic stimuli in DBA/2 mice after pretreatment with D-serine; type: functional; method in brief: as §7
Mus musculus [34] = experiment: In vivo anticonvulsant activity determined as potency that blocked clonic seizures induced in DBA/2 mice by audiogenic stimuli; type: functional
Mus musculus [35] = experiment: In vivo anticonvulsant activity determined as potency that blocked clonic seizures induced by audiogenic stimuli in DBA/2 mice after pretreatment with D-serine; type: functional; method in brief: as §7
Mus musculus [36] = experiment: In vivo anticonvulsant activity determined as potency that blocked NMDA-induced tonic seizures induced in DBA/2 mice; type: functional
Mus musculus [37] = experiment: In vivo anticonvulsant activity determined as potency that blocked NMDA-induced clonic seizures induced in DBA/2 mice; type: functional
Mus musculus [38] = experiment: In vivo anticonvulsant activity determined as potency that blocked tonic seizures induced in DBA/2 mice by audiogenic stimuli; type: functional

O=C(O)c1cc(O)c2c(Cl)cc(Cl)cc2n1
ED50 (Mus musculus [1]): 2.4 µmol/kg
ED50 (Mus musculus [2]): 26 µmol/kg
ED50 (Mus musculus [3]): 12 µmol/kg
ED50 (Mus musculus [4]): 11 µmol/kg
ED50 (Mus musculus [5]): 8.5 µmol/kg
ED50 (Mus musculus [6]): 14 µmol/kg
ED50 (Mus musculus [7]): 2.2 µmol/kg
ED50 (Mus musculus [8]): 22 µmol/kg

N[C@@H](CCCP(=O)(O)O)C(=O)O
pIC50 (Glutamate NMDA receptor): 4.54

N[C@H](CCCP(=O)(O)O)C(=O)O
pIC50 (Glutamate NMDA receptor): 6.06

N[C@]1(C(=O)O)C[C@@H]2ON=C(C(=O)O)[C@@H]2C1 (racemic)
pEC50 [9]: 4.80
pKi [10]: < 3.00
ED50 (Mus musculus [11]): 91 µmol/kg
pEC50 (Rattus norvegicus [12]): < 3.00
pIC50 [13]: < 4.00
pIC50 (Rattus norvegicus [14]): < 3.00
ED50 (Mus musculus [15]): 84 µmol/kg
ED50 (Mus musculus [16]): 25 µmol/kg
pIC50 (Glutamate NMDA receptor): < 4.00
ED50 (Mus musculus [17]): 24 µmol/kg
pKi [18]: 3.36
ED50 (Mus musculus [19]): 41 µmol/kg
pEC50 [20]: < 3.00
pIC50 [21]: < 4.00
pKi [22]: 4.57
ED50 (Mus musculus [23]): 42 µmol/kg

N[C@@]1(C(=O)O)CC[C@@H](C(=O)O)C1 (racemic)
pEC50 [9]: 5.70
pEC50 [24]: 4.64
pEC50 [20]: 3.10

N[C@@]1(C(=O)O)C[C@@H]2ON=C(C(=O)O)[C@@H]2C1 (racemic)
pKi [10]: < 3.00
ED50 (Mus musculus [25]): 39 µmol/kg
pEC50 (Rattus norvegicus [12]): < 3.00
ED50 (Mus musculus [26]): 45 µmol/kg
Activation [27]: 36%
pIC50 (Rattus norvegicus [28]): 4.85
pIC50 [29]: < 4.00
Inhibition (Rattus norvegicus [30]): 32%
ED50 (Mus musculus [16]): 22 µmol/kg
ED50 (Mus musculus [31]): 54 µmol/kg
pIC50 (Glutamate NMDA receptor): 6.31
ED50 (Mus musculus [17]): 27 µmol/kg
pKi [18]: 3.19
ED50 (Mus musculus [32]): 70 µmol/kg
ED50 (Mus musculus [19]): 33 µmol/kg
pEC50 [20]: < 3.00
pIC50 [21]: < 4.00
pKi [22]: 4.03
ED50 (Mus musculus [23]): 28 µmol/kg

CC(C)OC(=O)Nc1cccc(Cl)c1 [CHLORPROPHAM]
ED50 (Mus musculus [1]): 5.6 µmol/kg
ED50 (Mus musculus [2]): 41 µmol/kg
ED50 (Mus musculus [3]): 5.2 µmol/kg
ED50 (Mus musculus [4]): 6.9 µmol/kg
ED50 (Mus musculus [5]): 2.8 µmol/kg
ED50 (Mus musculus [6]): 8.7 µmol/kg
ED50 (Mus musculus [7]): 2.6 µmol/kg
ED50 (Mus musculus [8]): 22 µmol/kg

NC(=O)OCC(COC(N)=O)c1ccccc1 [FELBAMATE]
ED50 (Mus musculus [33]): 328 µmol/kg
ED50 (Mus musculus [34]): 204 µmol/kg
ED50 (Mus musculus [35]): 674 µmol/kg
ED50 (Mus musculus [36]): 51 µmol/kg
ED50 (Mus musculus [37]): 122 µmol/kg
ED50 (Mus musculus [38]): 97 µmol/kg

O=C(O)[C@H]1CN(C/C=C/P(=O)(O)O)CCN1 [MIDAFOTEL]
ED50 (Mus musculus [25]): 11 µmol/kg
ED50 (Mus musculus [26]): 6.8 µmol/kg
ED50 (Mus musculus [16]): 0.79 µmol/kg
ED50 (Mus musculus [31]): 17 µmol/kg
pIC50 (Glutamate NMDA receptor): 7.40
ED50 (Mus musculus [17]): 1.2 µmol/kg
ED50 (Mus musculus [32]): 8.6 µmol/kg
ED50 (Mus musculus [19]): 2.5 µmol/kg
ED50 (Mus musculus [23]): 1.8 µmol/kg

O=C1NC(=O)C(c2ccccc2)(c2ccccc2)N1 [PHENYTOIN]
ED50 (Mus musculus [33]): 8.7 µmol/kg
ED50 (Mus musculus [34]): 9.1 µmol/kg
ED50 (Mus musculus [35]): 11 µmol/kg
ED50 (Mus musculus [36]): 2.2 µmol/kg
ED50 (Mus musculus [37]): 31 µmol/kg
ED50 (Mus musculus [38]): 7.3 µmol/kg

CCCC(CCC)C(=O)O [VALPROIC ACID]
ED50 (Mus musculus [33]): 205 µmol/kg
ED50 (Mus musculus [34]): 258 µmol/kg
ED50 (Mus musculus [35]): 275 µmol/kg
ED50 (Mus musculus [36]): 498 µmol/kg
ED50 (Mus musculus [37]): 878 µmol/kg
ED50 (Mus musculus [38]): 187 µmol/kg
